Source: ChEMBL document CHEMBL1130431, “Synthesis and biochemical evaluation of N-(4-phenylthiazol-2-yl)benzenesulfonamides as high-affinity inhibitors of kynurenine 3-hydroxylase” (J Med Chem, 1997)

Assays:
[1] = target: T1, Kynurenine 3-monooxygenase (Rattus norvegicus, UniProt O88867); test: Inhibition of rat kidney Kynurenine 3-hydroxylase.
Procedure, shortened: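 The enzyme source was a crude mitochondrial fraction from rat kidney. The assay used 0.1 M K-phosphate pH 7.4 with 100 µM L-kynurenine plus 0.1 µCi L-[3-3H]kynurenine, 200 µM NADPH, and an NADPH-regenerating system, with 30 µg protein. Inhibitor was preincubated 15 min at 37 °C, then the reaction ran 10 min at 37 °C. Charcoal removed substrate and 3H2O was counted.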

[2] = tested on: Kynurenine 3-monooxygenase (Meriones unguiculatus); test: Compound was evaluated for ex vivo inhibition of Kynurenine 3-hydroxylase activity in brain from Gerbils after injecting perorally; settings: Gerbillinae
[3] = target: Kynurenine 3-monooxygenase (Rattus norvegicus) (UniProt O88867); test: Compound was evaluated for ex vivo inhibition of Kynurenine 3-hydroxylase activity in kidney of rat after injecting perorally; type: tissue-based
Sequence of Kynurenine 3-monooxygenase (Rattus norvegicus) (O88867 whole entry, looked up): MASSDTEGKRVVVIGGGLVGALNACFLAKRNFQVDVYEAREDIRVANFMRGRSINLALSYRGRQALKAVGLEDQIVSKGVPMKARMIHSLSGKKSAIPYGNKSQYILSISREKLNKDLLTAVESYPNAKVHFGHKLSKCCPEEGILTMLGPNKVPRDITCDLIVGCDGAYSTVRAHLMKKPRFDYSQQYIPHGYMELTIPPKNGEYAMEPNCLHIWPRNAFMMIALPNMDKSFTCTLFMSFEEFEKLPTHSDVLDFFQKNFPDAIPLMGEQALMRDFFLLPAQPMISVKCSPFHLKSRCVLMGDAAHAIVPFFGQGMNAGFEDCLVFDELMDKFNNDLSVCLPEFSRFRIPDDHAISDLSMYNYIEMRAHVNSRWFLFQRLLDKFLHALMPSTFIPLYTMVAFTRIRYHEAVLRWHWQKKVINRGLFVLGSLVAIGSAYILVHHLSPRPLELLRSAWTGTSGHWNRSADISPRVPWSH
Procedure, shortened: (§1)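 Rats got oral doses in 0.1% Tween-80 suspension (0.5 mL/100 g), five or six doses with four or five animals per dose, and were decapitated 2 h later. Kidney or liver was homogenized in 9 volumes of 0.32 M sucrose/5 mM Tris-HCl pH 7.4 with 0.5 mM PMSF. 25 µL homogenate was assayed by [3H]water release with 2 min incubation.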

[4] = tested on: Kynurenine 3-monooxygenase (Meriones unguiculatus); test: Compound was evaluated for ex vivo inhibition of Kynurenine 3-hydroxylase activity in Kidney from Gerbils after injecting perorally; settings: Gerbillinae
[5] = tested on: Kynurenine 3-monooxygenase (Meriones unguiculatus); test: Compound was evaluated for ex vivo inhibition of Kynurenine 3-hydroxylase activity in Liver from Gerbils after injecting perorally; settings: Gerbillinae
[6] = target: Kynurenine 3-monooxygenase (Rattus norvegicus) (UniProt O88867); test: Compound was evaluated for ex vivo inhibition of Kynurenine 3-hydroxylase activity in liver of rat after injecting perorally; type: tissue-based; procedure, shortened: as §1
[7] = target: T1, Kynurenine 3-monooxygenase; test: Inhibitory constant against Kynurenine 3-hydroxylase
Procedure, shortened: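 Competitive-inhibition kinetics on rat kidney crude mitochondrial kynurenine 3-hydroxylase. L-[3-3H]kynurenine saturation experiments with NADPH 200 μM plus a glucose 6-phosphate regenerating system, in 0.1 M potassium phosphate pH 7.4 at 37 °C. No preincubation; the enzyme was added to start the reaction. Read-out was tritiated water counted after charcoal removal of substrate. Ki was taken from replots of apparent Km versus inhibitor concentration; three experiments.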

T1 sequence (O88867 whole entry): as the sequence (O88867 whole entry, looked up) above

Row | Compound | IC50 [1] [nM] | also measured
1 | Cc1ccc(S(=O)(=O)Nc2nc(-c3ccccc3)cs2)cc1 | 470 | 
2 | COc1ccc(S(=O)(=O)Nc2nc(-c3cc(C(F)(F)F)ccc3F)cs2)cc1OC | 39 | ED50 [2]: 5.2 µmol/kg; ED50 [3]: 6.6 µmol/kg; ED50 [4]: 1.8 µmol/kg; ED50 [5]: 0.9 µmol/kg; ED50 [6]: 5.3 µmol/kg
3 | COc1ccc(S(=O)(=O)Nc2nc(-c3cccc([N+](=O)[O-])c3)cs2)cc1OC | 37 | Ki [7]: 4.8 nM
4 | CC(C)c1ccc(S(=O)(=O)Nc2nc(-c3cccc([N+](=O)[O-])c3)cs2)cc1 | 990 | 
5 | COc1ccc(S(=O)(=O)Nc2nc(-c3cccc([N+](=O)[O-])c3)cs2)cc1 | 51 | ED50 [3]: 3 µmol/kg; ED50 [6]: 9 µmol/kg
6 | O=[N+]([O-])c1cccc(-c2csc(NS(=O)(=O)c3ccc(Cl)c(Cl)c3)n2)c1 | 120 | 
7 | Cc1ccc(-c2csc(NS(=O)(=O)c3ccc(C)cc3)n2)cc1 | 76 | 
8 | Nc1ccc(S(=O)(=O)Nc2nc(-c3cc(C(F)(F)F)ccc3F)cs2)cc1 | 19 | ED50 [3]: 1.1 µmol/kg; ED50 [6]: 4.6 µmol/kg
9 | Cc1ccc(S(=O)(=O)Nc2nc(-c3cccc([N+](=O)[O-])c3)cs2)cc1 | 48 | ED50 [3]: 13.3 µmol/kg; ED50 [6]: 33.4 µmol/kg
10 | COc1ccc(-c2csc(NS(=O)(=O)c3ccc(C)cc3)n2)cc1 | 240 | 
11 | Cc1ccc(S(=O)(=O)Nc2nc(-c3ccc(O)c(C)c3)cs2)cc1 | 114 | 
12 | O=[N+]([O-])c1cccc(-c2csc(NS(=O)(=O)c3ccc(Cl)cc3)n2)c1 | 84 | 
13 | Cc1ccc(S(=O)(=O)Nc2nc(-c3ccc(Cl)c(Cl)c3)cs2)cc1 | 56 | 
14 | Cc1ccc(S(=O)(=O)Nc2nc(-c3ccc(Cl)cc3)cs2)cc1 | 56 | 

Further lines, with some results ahead:

Row | IC50 [1] [nM] | Compound | also measured
15 | 5770 | O=C(O)CCC(=O)c1cccc([N+](=O)[O-])c1 | 
16 | 200 | O=[N+]([O-])c1cccc(-c2csc(NS(=O)(=O)c3ccccc3)n2)c1 | 
17 | 40 | Nc1ccc(S(=O)(=O)Nc2nc(-c3cccc([N+](=O)[O-])c3)cs2)cc1 | 
18 | 2680 | O=C(O)c1[cH-]c(-c2cccc([N+](=O)[O-])c2)[o+]n1 | 
19 | 774 | NC(CC(=O)c1cccc([N+](=O)[O-])c1)C(=O)O (stereo unspecified) | 
20 | 1160 | O=[N+]([O-])c1cccc(-c2cc(-c3nn[nH]n3)no2)c1 | 
21 | 237 | NC(CC(=O)c1ccc(Cl)c(Cl)c1)C(=O)O (stereo unspecified) | Ki [7]: 95 nM; ED50 [3]: 25.1 µmol/kg; ED50 [6]: 222 µmol/kg
